Screening results (PubChem BioAssay)
Rows were chosen to be rich in hits. Some 1.5% of all compounds tested hit in one or more screens of this group.
Hck-Nef inh: inhibitors of Nef-activated human Hck kinase, primary screen, biochemical, Z-Lyte FRET, 384-well, Hck-YEEI | Tyrosine-protein kinase HCK (Homo sapiens), P08631 | Recombinant Hck-YEEI plus Nef, Z-Lyte FRET kinase assay | inhibition, % at 20 µM | 220,000 compounds, 0.68% hits | AID 463187, 2010;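 active = Hck-Nef kinase inhibition above about 50%, limit read from the data; inactive = inhibition below that limit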;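 also: 0% = DMSO with Hck plus Nef and 100% = Hck alone without Nef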
Target sequence (P08631 whole entry, looked up): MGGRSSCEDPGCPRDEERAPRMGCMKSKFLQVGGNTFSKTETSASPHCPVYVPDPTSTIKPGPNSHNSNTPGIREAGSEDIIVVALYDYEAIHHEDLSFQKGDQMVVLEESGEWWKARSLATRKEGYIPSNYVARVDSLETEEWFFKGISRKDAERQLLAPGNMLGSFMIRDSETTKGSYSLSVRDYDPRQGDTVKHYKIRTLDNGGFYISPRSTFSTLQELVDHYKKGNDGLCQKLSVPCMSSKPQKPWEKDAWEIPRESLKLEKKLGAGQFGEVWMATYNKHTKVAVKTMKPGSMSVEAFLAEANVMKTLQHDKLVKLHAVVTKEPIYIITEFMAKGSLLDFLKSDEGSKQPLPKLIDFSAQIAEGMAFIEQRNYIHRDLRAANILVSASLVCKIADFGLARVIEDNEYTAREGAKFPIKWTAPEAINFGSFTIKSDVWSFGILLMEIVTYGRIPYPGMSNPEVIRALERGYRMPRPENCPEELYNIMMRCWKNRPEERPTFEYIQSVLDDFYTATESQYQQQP
RanGTP-Impb inh: inhibitors of RanGTP-importin-beta interaction, primary screen, biochemical, FRET, CFP-Ran, YFP-importin-beta, homogeneous | Ran GTPase (GTP-bound) - importin-beta complex | cell-free CFP-Ran/YFP-importin-beta FRET ratio | inhibition, % (concentration not given with the values) | 300,000 compounds, 1.1% hits | AID 2216, 2009;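 active = more than half of the replicate wells show a fall in the fluorescence ratio signal beyond about 16%, limit read from the data, passing the limit was not always enough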;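 also: 0% = DMSO wells and 100% = Ran loaded with GDP instead of GTP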
Runt-CBFb FRET: inhibitors of RUNX1 Runt–CBFb binding, primary screen, biochemical, FRET, Cerulean-Runt, Venus-CBFb, uHTS; 220,000 compounds, 0.46% hits; AID 1496, 2009; inhibition, % at 20 µM; Cerulean-Runt/Venus-CBFb FRET ratio 530/480, 1 h; Runt-related transcription factor 1 (Homo sapiens) + Core-binding factor subunit beta …;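 active = inhibition over about 50% at 20 µM in the single-dose screen, limit read from the data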;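 also: 0% = DMSO wells and 100% = excess unlabeled CBFb competitor control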
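Assay system: Cerulean-tagged RUNX1 Runt domain (FRET donor) fusion protein / Amount: 100 nM each of Venus-CBFb and Cerulean-Runt domain / Medium: Tris buffer pH 7.5 with salts and BSA / Also added: Venus-CBFb 100 nM / Schedule: 1 h complex formation plus 1 h compound treatment, room temperature / Signal: FRET fluorescence / Read-out: loss of energy transfer signal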
Runt-SMMHC FRET: inhibitors of RUNX1 Runt–CBFb-SMMHC binding, primary screen, biochemical, FRET, Cerulean-Runt, Venus-CBFb-SMMHC, uHTS | Runt-related transcription factor 1 (Homo sapiens) + Core-binding factor subunit beta … | Cerulean-Runt/Venus-CBFb-SMMHC FRET ratio 530/480, 1 h | inhibition, % at 20 µM | 220,000 compounds, 0.74% hits | AID 1434, 2008;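 active = mean inhibition across duplicate retests at 20 µM reaching about 50%, limit read from the data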;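 also: 0% = DMSO wells and 100% = wells with excess untagged CBFb-SMMHC; inhibitors lower the FRET ratio by blocking Runt binding to CBFb-SMMHC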
CaV13 FRET inh: Disruptors of the CACNA1D IQ motif to Ca2+-dependent inactivation inhibitor domain association, primary screening, Förster resonance energy transfer in intact living … | HEK cells, CFP/YFP FRET ICDI-IQ, plate reader, 10 min; percent FRET-ratio fall versus neutral wells | inhibition, % at 12.3 µM | 340,000 compounds, 0.098% hits | AID 743397;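 active = mean replicate inhibition of at least 30% and at least 1% of replicates passing that level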;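 also: 0% = median of the neutral control wells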
* = called active by the depositor; ? = inconclusive; / = no result given.

SMILES | Hck-Nef inh | RanGTP-Impb inh | Runt-CBFb FRET | Runt-SMMHC FRET | CaV13 FRET inh
CCCCCCOC(=O)C(C#N)c1nc2ccccc2nc1N1CCN(CC)CC1 (centres undefined) | 1 | 0 | 12 | 15 | -7
COc1ccc(Cn2nnnc2C(CC(C)C)N2CCC(C(N)=O)CC2)cc1 (centres undefined) | 20 | 5 | 0 | -1 | 43*
Cc1ccc(S(=O)(=O)c2cc3c(=O)n4ccccc4nc3n(CCc3ccccc3)c2=N)cc1 | / | 64* | / | / | -3
CC(=O)Nc1ccc(S(=O)(=O)N(C)CC(=O)OCC(=O)N2CC(C)OC(C)C2)cc1 (centres undefined) | / | 5 | / | / | /
COc1ccccc1-n1cnc2cc(NCc3cccs3)ccc21 | -22 | ? | 21 | 2 | -5
CC(=O)Nc1ccc(C23CC4CC(CC(C4)C2)C3)cc1 | / | 26* | / | / | -6
COc1ccc2nc(NCCNC(=S)NCCCN3CCOCC3)c(C#N)cc2c1 | 18 | 4 | 3 | 93* | 2
Cc1ccc(CCNC(=O)c2ccc3nc4ccc(Cl)cc4c(=O)n3c2)cc1 | / | ? | / | / | -20
CCc1cccc(C)c1NC(=S)N(CCN(C)C)Cc1cccs1 | -9 | 54* | 2 | 2 | -7
CN(C)S(=O)(=O)c1ccc(Cl)c(C(=O)NNC(=O)Cn2ccc(C(F)(F)F)n2)c1 | / | / | / | / | -15
Cc1ccc([C@@H]2CC=C(C(=O)O)[C@H](c3ccc(F)cc3)N2S(=O)(=O)c2ccc(C)cc2)cc1 | / | / | / | / | -7
CC(C)NCC(=O)Nc1c2c(nc3ccccc13)CCC2 | 4 | -1 | -4 | -4 | -20
O=[N+]([O-])c1ccc(Oc2cccc3cccnc23)c([N+](=O)[O-])c1 | 15 | -13 | -1 | -24 | -7
CC(C)(C)c1ccccc1NC(=S)NC1CCCCC1 | 22 | 83* | -2 | -3 | -20
COc1cccc(C(NC(=O)c2ccccc2F)NC(=O)c2ccccc2F)c1 | 4 | -7 | -4 | 4 | -4
COc1ccccc1/C=C/C=N/Nc1cccc(C(=O)O)c1 | / | 76* | / | / | -4
COc1cc(C(=O)NCC2CCCO2)ccc1OCc1ccccc1Cl (centres undefined) | / | 5 | / | / | -5
CCC(CC)c1nnc(NC(=O)C2COc3ccccc3O2)s1 (centres undefined) | 0 | 21* | -1 | 1 | -6
CCc1cc2c(=O)nc3n(c2s1)Cc1ccccc1/C3=C(/O)c1ccccc1Cl | 1 | -61 | -46 | 57* | -11
Nc1c(C(=O)NCc2ccco2)c2nc3ccccc3nc2n1CCc1ccccc1 | 44 | 56* | 38 | 76* | ?
Cc1ccc(-c2csc(NC(=O)/C=C/c3ccco3)c2C(=O)O)cc1 | 52* | ? | 12 | -4 | -24
Nc1nc(N)nc(-c2ccc(Oc3ccccc3)cc2)n1 | 19 | 5 | -2 | -1 | -9
COc1cccc(C(=O)NCCS(=O)(=O)N2CCCC(C)C2)c1 (centres undefined) | / | / | / | / | 20
Cc1c(/C=N/NC(=O)c2cc(Br)ccc2O)c(=O)n(C)c(=O)n1C | / | 3 | / | / | -4
C=CCc1c(C)c(C#N)c2nc3ccccc3n2c1N1CCCCC1 | 13 | 7 | 16 | 67 | -2
SMILES | Hck-Nef inh | RanGTP-Impb inh | Runt-CBFb FRET | Runt-SMMHC FRET | CaV13 FRET inh
CCOC(=O)C1CCN(C(=O)c2cc3c(=O)n4ccccc4nc3n2C)CC1 | 13 | ? | 22 | 51* | 7
CCN1C(=C(C#N)C#N)C=Cc2cc(C)ccc21 | 19 | 52* | -36 | 77* | -44
Cc1ccc(Cn2c(=N)c(C(=O)NCCN3CCOCC3)cc3c(=O)n4ccccc4nc32)cc1 | / | -1 | / | / | 16
COC(=O)C1=C(C(=O)OC)C2C(C)=CC(C)=CN2C(C(=O)OC)=C1C(=O)OC (centres undefined) | 3 | 72* | 2 | 9 | -2
CCCc1cc(=O)oc2c3c(c(Cl)cc12)OCN(CCCO)C3 | / | 62* | / | / | /
COc1ccccc1N1C(=O)C2CC(C)=C(C)CC2C1=O (centres undefined) | 2 | -3 | -1 | 0 | /
CCCn1nc(NC(=O)c2cccs2)c2cc3cc(OC)ccc3nc21 | 7 | 106* | 63* | 63* | /
N#Cc1c(C(F)(F)F)cc(=O)n2c1[nH]c1ccccc12 | / | 91* | / | / | 4
CCCCS/C(N)=N/N=C/c1cc(C)ccc1O | 18 | 2 | 1 | -2 | /
Cc1cccn2c(=O)c3cc(C(=O)NCCN4CCOCC4)c(=N)n(Cc4ccc(F)cc4)c3nc12 | / | 162* | / | / | 102*
CCNC(=O)C1(C)CCCN(C(=O)c2ccc(C(F)(F)F)nc2C)C1 (centres undefined) | / | / | / | / | -5
O=C(NC(=S)Nc1cnc2ccccc2c1)c1ccccc1 | 139* | 8 | 2 | -3 | -5
CC1(C)Cc2c(sc3nc(C4CC4)n(N)c(=O)c23)CO1 | 22 | 2 | 98* | 1 | -5
Cc1c(C(=O)OCC(=O)Nc2ccc(C(=O)N(C)C)cc2)oc2ccccc12 | / | 3 | / | / | -9
O=C(COC(=O)CCN=C1NS(=O)(=O)c2ccccc21)NNC(=O)c1ccccc1 | / | -2 | / | / | -5
CC(=O)c1cc2ccccc2oc1=O | / | / | / | / | -5
Nc1nc(N)c(N=Nc2ccc(SCC(=O)O)cc2)c(=O)[nH]1 | 5 | 44* | 12 | 2 | -4
COc1ccc2cc(C(=O)NCc3ccco3)c(=O)oc2c1 | 4 | ? | 35 | 77* | /
COc1ccc(-n2c3nc4ccccc4nc3c3c(=N)oc(C)nc32)cc1 | 28 | 7 | 66* | 129* | -6
CCOC(=O)c1ccc(Nc2nc(C)nc3c2nnn3Cc2ccccc2)cc1 | / | -2 | / | / | -16
O=C(NNc1cc(N2CCOCC2)nc(N2CCOCC2)n1)c1ccc(Cl)c(Cl)c1 | 1 | 134* | 1 | 3 | -11
COc1ccc([N+](=O)[O-])cc1NC(=O)CSc1ccc2ccccc2c1 | -1 | 2 | -1 | 2 | 4
Cc1cccn2c(=O)c3cc(C(=O)NCCN4CCOCC4)n(C)c3nc12 | / | 4 | / | / | -5
N#Cc1c(NC(=O)c2ccccc2Cl)n(Cc2ccccc2)c2nc3ccccc3nc12 | 22 | / | 49 | 111* | 10
CCCn1nc(NC(=O)c2cccs2)c2cc3ccccc3nc21 | 14 | 61* | / | 50* | -5
